Laboratory results published in ChEMBL document CHEMBL3992510, “Urea Derivatives of 2-Aryl-benzothiazol-5-amines: A New Class of Potential Drugs for Human African Trypanosomiasis” (J Med Chem, 2017).
Activity calls are given as the source filed them. The calls are words filed in the database; no cut-off is given here.

Key:
[1] = test system: HepG2; assay: Cytotoxicity against human HepG2 cells assessed as growth inhibition after 48 hrs by Alamar blue assay; format: cell-based; details: Homo sapiens, HepG2, 48 h
Summary of the method: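 CRL-8155 lymphoblasts or HepG2 hepatocellular carcinoma cells are exposed 48 h to serial compound dilutions in quadruplicate. Growth is read with Alamar Blue, and 50% and 90% inhibitory concentrations come from nonlinear regression. Quinacrine is the control.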

[2] = Selectivity index, ratio of EC50 for human CRL8155 cells to EC50 for Trypanosoma brucei brucei BF427; format: toxicity; details: read-out: Ratio EC50
[3] = Stability in mouse liver microsomes assessed as compound remaining at 1.5 uM in presence of NADPH measured after 60 mins by liquid chromatography/tandem mass spectrometric analysis; format: ADME, microsome; details: read-out: Stability
Summary of the method: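 Pooled liver microsomes (0.5 mg/mL) are preincubated 5 min at 37 °C in 0.16 M KH2PO4 with 1 mM NADPH, then test compound is added at 1.5 μM. Aliquots are quenched with 4 volumes of acetonitrile at 0, 5, 10, 15, 30 and 60 min and analyzed by LC-MS/MS. Percent remaining at 5 or 60 min is given when t1/2 is outside the 5–60 min range. Controls: testosterone, dextromethorphan.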

[4] = AUC (0 to infinity) in mouse at 50 mg/kg, po administered as single dose via gavage as 7% Tween 80/3% EtOH/5% DMSO formulation by liquid chromatography/tandem mass spectrometric analysis; format: ADME, organism-based; parameters: dose 50 mg/kg, route oral, time infinity; details: in vivo
Summary of the method: (§1)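 Single oral gavage dose of 50 mg/kg to groups of three mice, vehicle as in the line. Tail blood of 40 μL is taken into heparinized capillaries at time points out to as much as 32 h. It is spotted on dried-blood cards and quantified by LC-MS/MS. Values are means ± SEM of three mice.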

[5] = Drug level in mouse plasma at 5 mg/kg, ip administered as single dose measured at 1 hr post dose by liquid chromatography/tandem mass spectrometric analysis; format: ADME, organism-based
Summary of the method: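 Single ip dose of 5 mg/kg in 5% DMSO/7% Tween 80/3% EtOH in 0.9% saline, three mice per compound (six for one compound). At 1 h, plasma is separated by centrifugation and brain homogenized in acetonitrile. Both are quantified by LC-MS/MS, with brain corrected for 3% v/w blood. Brain/plasma ratio is reported as mean ± SEM.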

[6] = Drug level in mouse plasma at 50 mg/kg, po administered as single dose via gavage measured at 1 hr post dose by liquid chromatography/tandem mass spectrometric analysis; format: ADME, organism-based
Summary of the method: (§2)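 Single 50 mg/kg oral dose in DMSO (5%), Tween 80 (7%), EtOH (3%) in 0.9% saline; groups of three mice killed at 1, 4, 8 and 24 h. Plasma separated by brief centrifugation; brain homogenised in acetonitrile; both assayed by LC-MS/MS, brain values corrected for 3% v/w blood content. Mean ± SEM of 3 mice; plasma LLQ 0.010 μM.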

[7] = Drug level in mouse brain at 50 mg/kg, po administered as single dose via gavage measured at 1 hr post dose by liquid chromatography/tandem mass spectrometric analysis; format: ADME, organism-based; details: read-out: Drug uptake; summary of the method: as §2
[8] = Drug level in mouse brain at 50 mg/kg, po administered as single dose via gavage measured at 8 hrs post dose by liquid chromatography/tandem mass spectrometric analysis; format: ADME, organism-based; details: read-out: Drug uptake; summary of the method: as §2
[9] = AUC (0 to infinity) in mouse at 50 mg/kg, po administered as single dose via gavage as 0.5% methylcellulose cP400/0.5% Tween 80 formulation by liquid chromatography/tandem mass spectrometric analysis; format: ADME, organism-based; parameters: dose 50 mg/kg, route oral, time infinity; details: in vivo; summary of the method: as §1
[10] = Cmax in mouse brain at 50 mg/kg, po administered as single dose via gavage by liquid chromatography/tandem mass spectrometric analysis; format: ADME, organism-based; parameters: dose 50 mg/kg, route oral
Summary of the method: (§3)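 Time course after a single 50 mg/kg oral dose in 5% DMSO/7% Tween 80/3% EtOH in 0.9% saline. Mice are sacrificed in groups of three at 1, 4, 8 and 24 h. Plasma is separated by centrifugation and brain homogenized in acetonitrile, both measured by LC-MS/MS. Brain values are corrected for 3% v/w blood. Lower limit of quantitation 0.010 μM. Values are means ± SEM.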

[11] = AUC (0 to infinity) in mouse brain at 50 mg/kg, po administered as single dose via gavage by liquid chromatography/tandem mass spectrometric analysis; format: ADME, organism-based; parameters: dose 50 mg/kg, time infinity, route oral; summary of the method: as §3
[12] = test system: Plasma; assay: Drug level in Swiss-Webster mouse plasma infected with Trypanosoma brucei rhodesiense STIB900 at 50 mg/kg, po bid administered via gavage for 4 days starting from 2 days post infection measured on day 3 prior to dose 7; format: ADME, organism-based; details: in vivo
Summary of the method: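 Female Swiss-Webster mice (ND4 outbred, 6−8 weeks), groups of five, infected day 0 with 1 × 10^4 T. b. rhodesiense STIB900; 50 mg/kg oral gavage every 12 h days 2−5 (eight doses) in 200 μL DMSO 5%, Tween 80 7%, EtOH 3% in 0.9% saline. Tail blood from 3 mice before dose 7, then 1 and 6 h post-dose, spotted on cards, LC-MS/MS.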

[13] = test system: Trypanosoma brucei brucei; assay: Anti-parasitic activity against Trypanosoma brucei brucei TREU667 infected in mouse assessed as reduction in parasitemia at 50 mg/kg, bid administered via oral gavage on day 21 to 30 post infection measured on day 180 by microscopic method; format: functional, organism-based
Summary of the method: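 Groups of five mice are infected on day 0 with 1 × 10^4 parasites to give a chronic infection. From day 21, mice receive 50 mg/kg orally b.i.d. for 10 days (20 doses) in 200 μL of 60% Phosal 53 MCT/30% PEG400/10% EtOH; a vehicle-only group runs alongside. Tail blood slides are examined microscopically until 180 days postinfection. Three mice are sampled before dose 15 and at 1 and 6 h after.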

O=C(Nc1ccc2sc(-c3ccc(F)c(F)c3)nc2c1)N1CC[C@H](F)C1
EC50 [1]: > 50 µM
selectivity ratio [2]: > 1440
remaining at 1 h, 1.5 µM [3]: 73%
AUC(0-inf) [4]: 220 to 221 µM·h
concentration at 1 h [5]: 2.27 µM
concentration at 1 h [6]: 27.1 µM
concentration at 1 h [7]: 38.2 µM
concentration at 8 h [8]: 48.1 µM
AUC(0-inf) [9]: 106 µM·h
Cmax [10]: 54.8 µM
AUC(0-inf) [11]: 719 µM·h
concentration [12]: 9.1 µM
Activity [13]: Active
